Test results taken from PMC9444296 (Investigative Radiology, 2022).
Entries after “also recorded” stand apart in the source; their conditions may differ.

Assays:
EDB protein fragment = EDB protein fragment (Homo sapiens, UniProt P02751); experiment: Binding affinity by surface plasmon resonance; conditions: read-out: average binding affinity (Kd); SPR, n = 4
Procedure, shortened: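 EDB protein fragment desalted into 10 mM PBS pH 7.4, then amine-coupled to a CM5 chip active cell (25 μg/mL in 10 mM acetate pH 4.5, 3 min at 10 μL/min, about 1500 RU). Both cells were ethanolamine-blocked (pH 8.5, 7 min). Test compound (1.0 mM stock in 0.05% Tween-20/10 mM PBS pH 7.4 running buffer) was injected at varying concentrations for 120 s at 50 μL/min, with 5 min dissociation. Kd came from instrument evaluation software.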

Gd = format: physicochemical; conditions: HPLC-UV
Procedure, shortened: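 Test compound at 0.25 mM (final) was incubated with 0.25 mM DOTA, DTPA, HP-DO3A or EDTA, or with 0.50 mM ZnCl₂. Buffers were 0.05 M acetate pH 5 or 0.05 M Tris pH 7.4, at room temperature (25°C) or 37.5°C, for up to 30 days. Intact compound remaining was measured by HPLC-UV (C18; 0.08% TFA acetonitrile/water).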

[1] = Plasma stability, rat plasma; format: in vitro ADME; conditions: 0.5 mM, 37°C, HPLC; for average remaining percentage of intact MT218: n = 2
Procedure, shortened: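 Test compound at 0.5 mM was incubated in human, rat or dog plasma at 37°C for up to 48 h, with PBS as control. Samples were mixed with methanol, centrifuged, and the intact compound was quantified by analytical reversed-phase (C18) HPLC.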

CYP2D6 = CYP2D6 (Homo sapiens, UniProt P10635); experiment: CYP2D6 inhibition in human liver microsomes; format: in vitro ADME; conditions: 0.01, 0.1, 1, 10, and 100 μM, pooled human liver microsomes 0.5 mg/mL
MDR1 = MDR1 (Homo sapiens, UniProt P08183); experiment: MDR1 inhibition, membrane vesicles; format: in vitro ADME; conditions: 1, 5, 10, 50, and 100 μM
BCRP = BCRP (Homo sapiens, UniProt Q9UNQ0); experiment: BCRP inhibition, membrane vesicles; format: in vitro ADME; conditions: 1, 5, 10, 50, and 100 μM
OAT1 = OAT1 (Homo sapiens, UniProt Q4U2R8); experiment: OAT1 inhibition, HEK293 cells; format: in vitro ADME; conditions: 1, 5, 10, 50, and 100 μM
MATE2K = MATE2K (Homo sapiens, UniProt Q86VL8); experiment: MATE2K inhibition, HEK293 cells; format: in vitro ADME; conditions: 1, 5, 10, 50, and 100 μM
[2] = test system: PC3 human prostate cancer xenografts; experiment: Contrast-enhanced MRI of PC3 prostate tumor xenografts in rats; format: in vivo, rat; conditions: PC3 tumors in rats, 3 T, n = 6
Procedure, shortened: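 Male rats carried subcutaneous flank xenografts of 4 × 10⁶ PC3 or 8 × 10⁶ LNCaP cells in Matrigel-PBS (1:1) and were imaged once tumours exceeded 100 mm³. Scans used 1 mm slices, 2 averages and a 128 × 128 matrix. The same tumour-bearing rats were reused across agents and doses, with a clinical Gd agent at 0.1 mmol Gd/kg as comparator.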

OPRD1 = OPRD1 (Homo sapiens, UniProt P41143); experiment: SAFETYscan E/IC50 assay, OPRD1; format: biochemical; conditions: concentration range 0.005 to 100 μM
Procedure, shortened: (§1)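 Contract-laboratory in vitro panel of 78 targets, run in agonist and/or antagonist modes under provider SOPs over 0.005 to 100 μM. Panel formats included enzyme fragment complementation, FLIPR-based cellular assays, kinase binding and enzymatic assays.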

GABAA = experiment: SAFETYscan E/IC50 assay, GABAA; format: biochemical; conditions: concentration range 0.005 to 100 μM
Procedure, shortened: as §1

CNS functions = experiment: CNS safety pharmacology; format: in vivo, rat; conditions: SD rats, single IV 0.1, 0.3, and 1.0 mmol/kg, functional observational battery
Procedure, shortened: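 GLP study in SD rats, 5/sex/group, given a single IV dose of 0, 0.1, 0.3 or 1 mmol/kg. A functional observational battery was run at 0.25, 0.75, 1.5 and 4 h post-dose: home-cage, hand-held and open-field observations, responses to stimuli, forelimb grip strength and body temperature.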

Excretion in SD rats = format: in vivo, rat
Procedure, shortened: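 Non-GLP study in SD rats given a single IV dose of 0.1 mmol/kg. One group (3/sex) gave urine and feces predose and at 0–4, 4–8, 8–24, 24–48, 48–72, 72–96, 96–120 and 120–144 h. A second group with conscious biliary cannulation gave bile 30 min predose and at 0–1, 1–2, 2–4, 4–6 and 6–8 h. Gd was measured by ICP-MS.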

beagle dogs = experiment: Single and repeated dose toxicity and toxicokinetics in beagle dogs; format: in vivo, dog; conditions: for accumulation ratio AUC0–24h (D14)/AUC0–24h (D1) of Gd: 14 days
Procedure, shortened: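 GLP study in beagle dogs aged 6–7 months (M 7.34–10.58 kg, F 6.50–9.87 kg). Dosing was a single IV 0.70 mmol/kg or daily IV 0.07, 0.21 or 0.70 mmol/kg/d for 2 weeks, with saline placebo and a 2-week recovery. Clinical observation, organ weights and macro/microscopic histopathology were done. Gd accumulation ratio was AUC0–24h(D14)/AUC0–24h(D1).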

CYP2B6 [3] = molecular target: CYP2B6 (Homo sapiens, UniProt P20813); conditions: 0.01, 0.1, 1, 10, and 100 μM, pooled human liver microsomes 0.5 mg/mL
CYP3A4 = CYP3A4 (Homo sapiens, UniProt P08684); conditions: 0.01, 0.1, 1, 10, and 100 μM, pooled human liver microsomes 0.5 mg/mL
CYP2B6 [4] = conditions: human primary hepatocytes, 1, 10, and 100 μM

Chain of MDR1 (P08183 whole entry): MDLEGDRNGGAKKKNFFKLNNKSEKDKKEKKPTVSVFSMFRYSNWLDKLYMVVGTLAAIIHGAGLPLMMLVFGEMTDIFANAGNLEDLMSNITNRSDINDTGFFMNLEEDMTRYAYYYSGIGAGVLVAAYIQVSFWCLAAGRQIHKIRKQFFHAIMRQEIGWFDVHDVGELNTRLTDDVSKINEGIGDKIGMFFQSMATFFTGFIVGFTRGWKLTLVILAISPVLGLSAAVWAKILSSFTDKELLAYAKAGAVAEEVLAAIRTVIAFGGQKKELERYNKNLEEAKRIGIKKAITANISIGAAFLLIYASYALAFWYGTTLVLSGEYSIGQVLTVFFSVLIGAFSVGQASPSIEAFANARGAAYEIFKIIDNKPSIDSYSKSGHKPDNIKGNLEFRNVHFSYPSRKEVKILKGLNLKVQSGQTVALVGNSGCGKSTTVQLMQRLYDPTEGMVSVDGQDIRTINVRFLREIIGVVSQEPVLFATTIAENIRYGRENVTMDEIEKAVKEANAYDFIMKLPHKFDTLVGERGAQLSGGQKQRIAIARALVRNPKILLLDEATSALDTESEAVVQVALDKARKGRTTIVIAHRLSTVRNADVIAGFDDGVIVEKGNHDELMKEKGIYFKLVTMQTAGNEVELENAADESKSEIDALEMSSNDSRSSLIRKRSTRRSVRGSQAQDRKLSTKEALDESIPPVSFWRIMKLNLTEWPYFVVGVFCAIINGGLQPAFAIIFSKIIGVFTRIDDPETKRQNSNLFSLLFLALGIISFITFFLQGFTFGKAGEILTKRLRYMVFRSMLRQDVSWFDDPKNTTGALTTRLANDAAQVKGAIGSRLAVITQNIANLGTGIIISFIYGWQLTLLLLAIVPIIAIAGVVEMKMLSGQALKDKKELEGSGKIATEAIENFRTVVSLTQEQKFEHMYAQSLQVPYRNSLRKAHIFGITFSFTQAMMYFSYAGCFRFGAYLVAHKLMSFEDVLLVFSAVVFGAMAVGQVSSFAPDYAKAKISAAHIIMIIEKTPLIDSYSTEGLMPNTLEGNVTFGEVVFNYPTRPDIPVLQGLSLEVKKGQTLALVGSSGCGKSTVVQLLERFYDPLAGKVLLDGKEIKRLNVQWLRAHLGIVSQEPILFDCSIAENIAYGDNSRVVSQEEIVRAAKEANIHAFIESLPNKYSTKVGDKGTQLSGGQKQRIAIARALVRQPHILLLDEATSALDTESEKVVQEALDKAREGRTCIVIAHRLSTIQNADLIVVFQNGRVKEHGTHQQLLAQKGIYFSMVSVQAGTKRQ
Chain of EDB protein fragment (P02751 1271-1359 limits assumed): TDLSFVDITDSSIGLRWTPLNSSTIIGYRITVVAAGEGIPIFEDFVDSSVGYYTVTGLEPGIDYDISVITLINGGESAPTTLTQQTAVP
Chain of MATE2K (Q86VL8 1-566 isoform Q86VL8-3): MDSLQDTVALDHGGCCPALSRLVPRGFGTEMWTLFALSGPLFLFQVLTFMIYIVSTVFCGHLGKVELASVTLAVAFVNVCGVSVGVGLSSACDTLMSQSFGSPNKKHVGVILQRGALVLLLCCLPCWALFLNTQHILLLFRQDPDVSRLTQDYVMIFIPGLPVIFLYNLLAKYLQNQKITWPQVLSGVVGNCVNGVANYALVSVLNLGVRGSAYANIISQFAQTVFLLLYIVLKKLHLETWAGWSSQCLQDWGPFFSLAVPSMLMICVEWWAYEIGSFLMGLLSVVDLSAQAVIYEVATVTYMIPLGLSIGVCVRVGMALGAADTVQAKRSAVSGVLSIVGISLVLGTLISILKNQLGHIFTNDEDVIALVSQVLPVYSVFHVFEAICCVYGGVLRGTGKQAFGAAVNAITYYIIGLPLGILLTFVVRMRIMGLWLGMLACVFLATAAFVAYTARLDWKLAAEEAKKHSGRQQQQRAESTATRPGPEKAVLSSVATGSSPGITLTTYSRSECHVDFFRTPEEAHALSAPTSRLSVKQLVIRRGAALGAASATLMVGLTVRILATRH
Chain of OAT1 (Q4U2R8 whole entry): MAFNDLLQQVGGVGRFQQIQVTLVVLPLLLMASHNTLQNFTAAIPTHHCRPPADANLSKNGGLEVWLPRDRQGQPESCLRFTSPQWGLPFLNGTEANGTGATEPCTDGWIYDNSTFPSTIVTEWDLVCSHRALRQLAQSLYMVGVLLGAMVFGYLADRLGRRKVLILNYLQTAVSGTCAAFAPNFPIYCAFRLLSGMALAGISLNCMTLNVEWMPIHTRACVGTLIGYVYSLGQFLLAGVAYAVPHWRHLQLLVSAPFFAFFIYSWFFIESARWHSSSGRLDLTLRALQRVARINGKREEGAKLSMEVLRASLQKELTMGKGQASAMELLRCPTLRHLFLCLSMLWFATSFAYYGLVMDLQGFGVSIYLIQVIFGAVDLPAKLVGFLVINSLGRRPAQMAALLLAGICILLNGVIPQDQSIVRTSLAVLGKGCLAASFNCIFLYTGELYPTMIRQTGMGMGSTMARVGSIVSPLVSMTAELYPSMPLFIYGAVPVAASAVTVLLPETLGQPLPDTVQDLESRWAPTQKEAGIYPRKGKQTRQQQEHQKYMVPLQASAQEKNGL
Chain of CYP2B6 (Homo sapiens, UniProt P20813) (P20813 whole entry): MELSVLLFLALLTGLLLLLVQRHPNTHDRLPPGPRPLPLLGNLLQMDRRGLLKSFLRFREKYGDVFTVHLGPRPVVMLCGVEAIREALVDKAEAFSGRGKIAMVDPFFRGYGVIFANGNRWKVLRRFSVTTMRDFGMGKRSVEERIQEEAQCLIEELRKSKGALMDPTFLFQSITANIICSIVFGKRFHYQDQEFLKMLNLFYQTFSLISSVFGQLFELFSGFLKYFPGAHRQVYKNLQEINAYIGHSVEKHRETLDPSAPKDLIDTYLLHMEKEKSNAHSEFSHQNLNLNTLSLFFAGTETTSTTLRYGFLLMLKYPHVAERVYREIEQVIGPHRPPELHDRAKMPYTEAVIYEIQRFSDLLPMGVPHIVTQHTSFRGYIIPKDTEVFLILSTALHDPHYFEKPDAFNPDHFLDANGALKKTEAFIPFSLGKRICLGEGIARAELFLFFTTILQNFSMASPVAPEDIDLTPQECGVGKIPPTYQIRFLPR
Chain of BCRP (Q9UNQ0 whole entry): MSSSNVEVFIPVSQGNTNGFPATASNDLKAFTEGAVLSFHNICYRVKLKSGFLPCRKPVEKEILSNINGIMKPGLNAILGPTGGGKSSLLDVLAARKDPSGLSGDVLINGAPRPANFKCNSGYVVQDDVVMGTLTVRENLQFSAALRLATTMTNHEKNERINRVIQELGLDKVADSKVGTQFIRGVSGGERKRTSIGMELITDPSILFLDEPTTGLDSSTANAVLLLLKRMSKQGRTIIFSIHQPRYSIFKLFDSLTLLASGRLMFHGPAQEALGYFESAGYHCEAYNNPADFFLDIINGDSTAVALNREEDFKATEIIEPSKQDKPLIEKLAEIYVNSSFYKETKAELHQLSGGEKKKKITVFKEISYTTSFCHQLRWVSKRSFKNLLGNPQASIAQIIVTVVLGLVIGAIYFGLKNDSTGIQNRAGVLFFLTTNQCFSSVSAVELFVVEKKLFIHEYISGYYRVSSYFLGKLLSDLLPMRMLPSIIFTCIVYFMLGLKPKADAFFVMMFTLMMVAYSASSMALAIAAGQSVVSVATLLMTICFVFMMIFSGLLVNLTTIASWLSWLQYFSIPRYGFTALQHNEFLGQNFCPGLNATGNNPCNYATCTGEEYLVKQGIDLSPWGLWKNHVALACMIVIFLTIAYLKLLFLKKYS
Chain of CYP3A4 (P08684 whole entry): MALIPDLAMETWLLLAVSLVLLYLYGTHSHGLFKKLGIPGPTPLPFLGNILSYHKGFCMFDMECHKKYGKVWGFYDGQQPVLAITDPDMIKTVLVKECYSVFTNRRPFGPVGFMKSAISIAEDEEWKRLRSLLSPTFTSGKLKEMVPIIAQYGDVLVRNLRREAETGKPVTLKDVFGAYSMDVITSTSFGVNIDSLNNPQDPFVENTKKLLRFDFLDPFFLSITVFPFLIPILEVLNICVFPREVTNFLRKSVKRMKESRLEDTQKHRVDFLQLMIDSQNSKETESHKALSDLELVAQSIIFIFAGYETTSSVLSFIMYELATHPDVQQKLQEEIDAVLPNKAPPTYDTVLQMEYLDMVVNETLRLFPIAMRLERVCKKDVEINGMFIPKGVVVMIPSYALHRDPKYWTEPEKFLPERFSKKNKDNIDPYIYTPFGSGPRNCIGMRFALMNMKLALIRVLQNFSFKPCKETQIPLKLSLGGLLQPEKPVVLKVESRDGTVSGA
Chain of CYP2D6 (P10635 whole entry): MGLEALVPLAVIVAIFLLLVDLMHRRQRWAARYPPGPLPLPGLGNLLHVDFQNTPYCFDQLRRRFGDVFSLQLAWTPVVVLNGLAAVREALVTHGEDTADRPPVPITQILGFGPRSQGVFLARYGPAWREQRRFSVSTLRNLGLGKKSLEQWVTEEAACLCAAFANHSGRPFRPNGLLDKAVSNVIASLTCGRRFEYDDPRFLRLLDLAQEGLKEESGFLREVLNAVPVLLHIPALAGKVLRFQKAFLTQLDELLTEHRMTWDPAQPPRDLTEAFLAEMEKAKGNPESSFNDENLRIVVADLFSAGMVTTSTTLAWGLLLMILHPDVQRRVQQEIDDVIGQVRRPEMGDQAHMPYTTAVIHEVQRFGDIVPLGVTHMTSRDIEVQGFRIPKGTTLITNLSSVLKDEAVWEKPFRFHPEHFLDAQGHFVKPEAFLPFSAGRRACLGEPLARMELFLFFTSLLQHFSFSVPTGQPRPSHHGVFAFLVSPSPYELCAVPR
Chain of OPRD1 (P41143 whole entry, the tested form may be a part): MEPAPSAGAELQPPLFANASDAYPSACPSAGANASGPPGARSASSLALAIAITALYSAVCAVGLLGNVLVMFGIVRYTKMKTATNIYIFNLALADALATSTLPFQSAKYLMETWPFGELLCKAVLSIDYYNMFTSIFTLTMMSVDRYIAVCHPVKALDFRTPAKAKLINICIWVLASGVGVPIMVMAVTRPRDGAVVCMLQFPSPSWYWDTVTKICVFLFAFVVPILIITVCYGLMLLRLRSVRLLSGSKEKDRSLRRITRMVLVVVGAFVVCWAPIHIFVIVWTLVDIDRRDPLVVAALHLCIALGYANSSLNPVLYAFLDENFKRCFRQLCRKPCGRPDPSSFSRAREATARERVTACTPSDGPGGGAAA

ZD2-N3-Gd(HP-DO3A) [MT218]
Kd (EDB protein fragment): 3.45 µM | duration of chelation stability (Gd; pH 5 (0.05 M acetate), 25°C): at least 30 days | dissociation of MT218 in the presence of Zn(II) ions (Gd; pH 5, 37.5°C, 0.50 mM ZnCl2, at least 30 days): did not cause dissociation | stability of MT218 (Gd; pH 5, 37.5°C, acetate buffer): stable | stability of MT218 in the presence of free chelating ligands (Gd; pH 5, 37.5°C, with 0.25 mM DOTA, DTPA, HP-DO3A or EDTA): Loss of MT218 was observed | average remaining percentage of intact MT218 ([1]; 1 h): 74.87% | average remaining percentage of intact MT218 ([1]; 3 h): 20.54% | average remaining percentage of intact MT218 ([1]; 6 h): 4.61% | average remaining percentage of intact MT218 ([1]; 28 h): 0% | average remaining percentage of intact MT218 ([1]; 48 h): 0% | enzymatic degradation half-life (t1/2) [1]: 1.63 h | inhibition of CYP2D6 activity (CYP2D6): did not inhibit | inhibition of MDR1 transporter activity (MDR1): no inhibition potential | inhibition of BCRP transporter activity (BCRP): no inhibition potential | inhibition of OAT1 transporter activity (OAT1): no inhibition potential | inhibition of MATE2K transporter activity (MATE2K): no inhibition potential | CNR ([2]; 0.02 mmol Gd/kg IV, 10 minutes postinjection): 2.67 ± 1.05 | CNR ([2]; 0.02 mmol Gd/kg IV, 30 minutes postinjection): 1.97 ± 0.67 | CNR ([2]; 0.04 mmol Gd/kg IV, 10 minutes postinjection): 5.94 ± 1.68 | CNR ([2]; 0.04 mmol Gd/kg IV, 30 minutes postinjection): 4.92 ± 0.79 | inhibition rate (OPRD1): 11.08% | inhibition rate (GABAA): 24.25% | effect on parameters of CNS function (CNS functions): No MT218-related effect | total excretion of injected Gd in bile, feces, and urine (Excretion in SD rats; SD rats, 0.1 mmol/kg single IV, within 6 days, ICP-MS): 100.01% ± 10.85% of the injected dose | injected dose excreted in urine (Excretion in SD rats; rats, single dose, within the first 8 hours postinjection): Greater than 80% | NOAEL (beagle dogs; dog, single dosing): not established | mortality or moribundity (beagle dogs; dogs, any dose group, up to 0.70 mmol/kg/d): no mortality or morbidity; also recorded: No mortality or moribundity | clinical observations (body weight, food consumption, temperature, ophthalmoscopy, hematology, coagulation, clinical chemistry, urinalysis) (beagle dogs; dogs, any dose level): No MT218-related changes | pathological findings (beagle dogs; dogs, both sexes, repeated 0.21 mmol/kg/d and 0.70 mmol/kg/d): reversible renal tubule degeneration | NOAEL (beagle dogs; dogs, repeated daily IV dose for 14 days): 0.07 mmol/kg/day | pathological findings (beagle dogs; dogs, repeated low doses 0.07 mmol/kg/d): No renal abnormality | pathological findings (beagle dogs; dogs, single dose 0.70 mmol/kg, no longer evident on day 15): mild bilateral tubule degeneration of proximal and distal tubules | clinical signs during the dosing period (beagle dogs; dogs, single- and repeated-medium and high-dose groups, disappeared after dosing completion): Sporadic symptoms of emesis, retching, and salivation | accumulation ratio AUC0–24h (D14)/AUC0–24h (D1) of Gd (beagle dogs; female dogs, high dose 0.70 mmol/kg/d IV): 1.00 | accumulation ratio AUC0–24h (D14)/AUC0–24h (D1) of Gd (beagle dogs; female dogs, low dose 0.07 mmol/kg/d IV): 0.91 | accumulation ratio AUC0–24h (D14)/AUC0–24h (D1) of Gd (beagle dogs; female dogs, medium dose 0.21 mmol/kg/d IV): 0.99 | accumulation ratio AUC0–24h (D14)/AUC0–24h (D1) of Gd (beagle dogs; male dogs, high dose 0.70 mmol/kg/d IV): 1.02 | accumulation ratio AUC0–24h (D14)/AUC0–24h (D1) of Gd (beagle dogs; male dogs, low dose 0.07 mmol/kg/d IV): 0.92 | accumulation ratio AUC0–24h (D14)/AUC0–24h (D1) of Gd (beagle dogs; male dogs, medium dose 0.21 mmol/kg/d IV): 1.07 | inhibition of CYP2B6 activity (CYP2B6 [3]): did not inhibit | inhibition of CYP3A4 activity (CYP3A4): did not inhibit | induction of mRNA expression of CYP2B6 (CYP2B6 [4]): did not induce | induction on enzyme activity of CYP2B6 (CYP2B6 [4]): no induction
